{
  "source": "ChEMBL document CHEMBL4130614",
  "about": "“Synthesis and Bioactivity of Reduced Chalcones Containing Sulfonamide Side Chains” (J Nat Prod, 2018)",
  "key": {"[1]": {"test_system": "Plasmodium falciparum", "experiment": "Antiplasmodial activity against chloroquine-sensitive Plasmodium falciparum NF54 by lactate dehydrogenase assay", "format": "functional, organism-based", "in_short": "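Asexual erythrocyte-stage P. falciparum kept in continuous in vitro culture (modified Trager–Jensen). Activity quantified by parasite lactate dehydrogenase assay (modified Makler method). Triplicate wells, on one or two separate occasions. IC50 from full dose–response curves by nonlinear curve fitting. Chloroquine run as internal standard to monitor conditions.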"}, "[2]": {"test_system": "Mycobacterium tuberculosis", "experiment": "Antibacterial activity against Mycobacterium tuberculosis H37Rv ATCC 25618 measured at 24 hrs interval by BACTEC radiometric method", "format": "functional", "in_short": "(§1)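 H37Rv grown in 7H9 with ADC to about 0.16 A600 (one McFarland), inoculated into BACTEC vials and incubated at 37 °C to GI 500 (±50). This primary culture was then dosed with filter-sterilised compound at 10 μM in DMSO (final DMSO 2.5%) and held at 37 °C. Growth was read every 24 h as radiometric CO₂ growth index against controls.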"}, "[3]": {"test_system": "Mycobacterium tuberculosis", "experiment": "Antibacterial activity against Mycobacterium tuberculosis H37Rv ATCC 25618 assessed as growth inhibition at 10 uM measured at 24 hrs interval by BACTEC radiometric method relative to control", "format": "functional", "conditions": "for inhibition of growth at 10 µM: Mycobacterium tuberculosis, H37Rv ATCC 25618, 24 h, read-out: GI; call rule not given here", "in_short": "as §1"}, "[4]": {"conditions": "Mycobacterium tuberculosis, H37Rv ATCC 25618, 24 h, read-out: MIC99"}},
  "note": "pIC50: −log10 of the molar value.",
  "data": [
    {"compound": "NS(=O)(=O)c1ccc(NCc2ccc(CCCc3ccccc3)cc2O)cc1", "values": [
      {"measurement": "IC50", "setting": "[1]", "result": "Not Active"},
      {"measurement": "MIC99", "setting": "[2]; [4]", "result": "> 10", "unit": "µM"},
      {"measurement": "inhibition of growth at 10 µM", "setting": "[3]", "result": 14, "unit": "%"}
    ]},
    {"compound": "CN(C)Cc1ccc(CCCc2ccccc2)cc1O", "values": [
      {"measurement": "MIC99", "setting": "[2]; [4]", "result": "> 10", "unit": "µM"},
      {"measurement": "growth inhibition (GI)", "setting": "[3]", "result": 74, "unit": "%"}
    ]},
    {"compound": "Oc1cccc(CCCc2ccccc2)c1", "values": [
      {"measurement": "IC50", "setting": "[1]", "result": "Not Active"},
      {"measurement": "MIC99", "setting": "[2]; [4]", "result": "> 10", "unit": "µM"},
      {"measurement": "inhibition of growth at 10 µM", "setting": "[3]", "result": 94, "unit": "%"}
    ]},
    {"compound": "CN(C)Cc1cc(CCCc2ccccc2)cc(CN(C)C)c1O", "values": [
      {"measurement": "MIC99", "setting": "[2]; [4]", "result": "> 10", "unit": "µM"},
      {"measurement": "inhibition of growth at 10 µM", "setting": "[3]", "result": 42, "unit": "%"}
    ]},
    {"compound": "Cc1cc(NS(=O)(=O)c2ccc(N)cc2)no1", "note": "[SULFAMETHOXAZOLE]", "values": [
      {"measurement": "IC50", "setting": "[1]", "result": "Not Active"}
    ]},
    {"compound": "NS(=O)(=O)c1ccc(NCc2cc(CCCc3ccccc3)cc(CNc3ccc(S(N)(=O)=O)cc3)c2O)cc1", "values": [
      {"measurement": "MIC99", "setting": "[2]; [4]", "result": "> 10", "unit": "µM"},
      {"measurement": "inhibition of growth at 10 µM", "setting": "[3]", "result": 0, "unit": "%"}
    ]},
    {"compound": "COc1ncnc(NS(=O)(=O)c2ccc(N)cc2)c1OC", "note": "[SULFADOXINE]", "values": [
      {"measurement": "IC50", "setting": "[1]", "result": "Not Active"}
    ]},
    {"compound": "Oc1ccc(CCCc2ccccc2)cc1", "values": [
      {"measurement": "MIC99", "setting": "[2]; [4]", "result": "> 10", "unit": "µM"},
      {"measurement": "inhibition of growth at 10 µM", "setting": "[3]", "result": 96, "unit": "%"}
    ]},
    {"compound": "Nc1ccc(S(N)(=O)=O)cc1", "note": "[SULFANILAMIDE]", "values": [
      {"measurement": "IC50", "setting": "[1]", "result": "Not Active"},
      {"measurement": "MIC99", "setting": "[2]; [4]", "result": "> 10", "unit": "µM"},
      {"measurement": "inhibition of growth at 10 µM", "setting": "[3]", "result": 0, "unit": "%"}
    ]},
    {"compound": "C[C@H]1[C@H](OC(=O)CCC(=O)O)O[C@@H]2O[C@@]3(C)CC[C@H]4[C@H](C)CC[C@@H]1[C@@]24OO3", "note": "[ARTESUNATE]", "values": [
      {"measurement": "pIC50", "setting": "[1]; Plasmodium falciparum, NF54, read-out: IC50", "result": "> 5.28"}
    ]},
    {"compound": "CN(C)Cc1cc(CCCc2ccccc2)cc(CN(C)C)c1O.Cl.Cl", "values": [
      {"measurement": "MIC99", "setting": "[2]", "result": ">10", "unit": "µM"},
      {"measurement": "growth inhibition (GI)", "setting": "[3]", "result": 33, "unit": "%"}
    ]},
    {"compound": "CN(C)Cc1ccc(CCCc2ccccc2)cc1O.Cl", "values": [
      {"measurement": "MIC99", "setting": "[2]", "result": ">10", "unit": "µM"},
      {"measurement": "growth inhibition (GI)", "setting": "[3]", "result": 36, "unit": "%"}
    ]}
  ]
}
